Data reported in ChEMBL document CHEMBL4229392, “An Efficient Buchwald-Hartwig/Reductive Cyclization for the Scaffold Diversification of Halogenated Phenazines: Potent Antibacterial Targeting, Biofilm Eradication, and Prodrug Exploration” (J Med Chem, 2018).
≈ marks a conversion by molar mass, not a printed value. Calls of active or inactive are those of the source. The calls are words filed in the database; no cut-off is given here.

How the values were obtained:
[1] = system: Staphylococcus epidermidis; test: Antibacterial activity against methicillin-resistant Staphylococcus epidermidis ATCC 35984 after 16 to 18 hrs by broth microdilution method; assay type: functional
[2] = Hemolytic activity in human RBC at 200 uM after 1 hr relative to control; assay type: ADME, cell-based, Erythrocyte; settings: red blood cells (erythrocytes), read-out: Activity
Outline: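 Human RBCs drawn fresh into EDTA were washed three times in Tris-buffered saline (0.01 M Tris, 0.155 M NaCl, pH 7.2). 2% hRBC suspension was added to compound from DMSO stock, final 200 µM, for 1 h at 37 °C, then centrifuged and supernatant OD405 read. Scaled between DMSO (0%) and Triton X (100%). Three independent experiments.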

[3] = system: Enterococcus faecium; test: Bactericidal activity against vancomycin-resistant Enterococcus faecium ATCC 700221 planktonic cells after 24 hrs by calgary biofilm device method; assay type: organism-based
Outline: (§1)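 Biofilms grown 24 h at 37 °C on Calgary device pegs from mid-log culture diluted 1,000-fold in TSB + 0.5% glucose; washed pegs challenged 24 h at 37 °C with 2-fold serial dilutions. Challenge medium subcultured into fresh TSBG overnight; MBC = concentration without visible turbidity; at least three independent experiments.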

[4] = Half life in human serum by LC-MS analysis; assay type: ADME, cell-free
Outline: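 Human serum pre-warmed to 37 °C, spiked with prodrug from 10 mM DMSO stock plus internal standard, vortexed, then held 1 to 60 min. At each time point, acetonitrile with 0.5% formic acid was added to precipitate proteins. Released active HP was quantified as its ratio to internal standard against standard curves.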

[5] = system: Staphylococcus aureus; test: Antibacterial activity against methicillin-resistant Staphylococcus aureus BAA-1707 after 16 to 18 hrs by broth microdilution method; assay type: functional
Outline: (§2)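 CLSI broth microdilution in Lysogeny Broth, eleven two-fold dilutions spanning 0.10–100 µM; ~10^5 cells per well from log-phase culture; DMSO vehicle (top 1% v/v). MIC = lowest concentration preventing growth after 16–18 h at 37 °C, supported by OD600; three independent experiments.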

[6] = Stability in lysogeny broth at 37 degC up to 16 hrs by UV-vis spectrophotometric method; assay type: physicochemical
Outline: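 Compound from 10 mM DMSO stock was added to LB pre-warmed to 37 °C and incubated at 37 °C. At each time point it was extracted with an equal volume of ethyl acetate, and UV-vis spectra were scanned from 200 to 700 nm in 2 nm steps.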

[7] = system: Staphylococcus epidermidis; test: Induction of biofilm eradication of methicillin-resistant Staphylococcus epidermidis ATCC 35984 after 24 hrs by calgary biofilm device method; assay type: functional
Outline: (§3)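 Calgary device: biofilms established 24 h at 37 °C from mid-log culture diluted 1,000-fold in TSBG (0.5% glucose), washed, exposed 24 h to 2-fold serial dilutions, then peg lid moved to fresh TSBG for 24 h recovery. MBEC = lowest concentration giving no turbidity; at least three independent experiments.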

[8] = system: Staphylococcus aureus; test: Induction of biofilm eradication of methicillin-resistant Staphylococcus aureus BAA-1707 after 24 hrs by calgary biofilm device method; assay type: functional; outline: as §3
[9] = system: Staphylococcus aureus; test: Bactericidal activity against methicillin-resistant Staphylococcus aureus BAA-1707 planktonic cells after 24 hrs by calgary biofilm device method; assay type: organism-based; outline: as §1
[10] = system: Enterococcus faecium; test: Induction of biofilm eradication of vancomycin-resistant Enterococcus faecium ATCC 700221 after 24 hrs by calgary biofilm device method; assay type: functional; outline: as §3
[11] = system: Enterococcus faecium; test: Antibacterial activity against vancomycin-resistant Enterococcus faecium ATCC 700221 after 16 to 18 hrs by broth microdilution method; assay type: functional; outline: as §2
[12] = system: Staphylococcus epidermidis; test: Bactericidal activity against methicillin-resistant Staphylococcus epidermidis ATCC 35984 planktonic cells after 24 hrs by calgary biofilm device method; assay type: organism-based; outline: as §1
[13] = system: HeLa; test: Cytotoxicity against human HeLa cells after 24 hrs by LDH release assy; assay type: cell-based
Outline: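 HeLa cells in DMEM with 10% FBS at 37 °C, 5% CO2, dosed at 70-80% confluence with compound diluted in medium at 25, 50 and 100 µM for 24 h. Supernatant mixed with LDH reaction mixture, 30 min at room temperature, stopped, A490 read. Triton X-100 (2% v/v) as maximal-release control, medium only as no-death control, DMSO as vehicle. Three independent experiments.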

[14] = system: Staphylococcus aureus; test: Bactericidal activity against methicillin-resistant Staphylococcus aureus 2 planktonic cells after 24 hrs by calgary biofilm device method; assay type: organism-based; outline: as §1
[15] = system: Staphylococcus aureus; test: Induction of biofilm eradication of methicillin-resistant Staphylococcus aureus 2 after 24 hrs by calgary biofilm device method; assay type: functional; outline: as §3
[16] = system: Mycobacterium tuberculosis; test: Antibacterial activity against Mycobacterium tuberculosis H37Ra ATCC 25177 after 7 days; assay type: functional; settings: H37Ra ATCC 25177, 168 h
Outline: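 M. tuberculosis H37Ra grown two weeks in Middlebrook 7H9, diluted to OD600 0.01; two-fold serial dilutions 0.024–50 µM (streptomycin positive control, 0.16–340 µM); final DMSO 0.5%. Incubated 7 days at 37 °C; MIC = lowest concentration with no growth, OD600 recorded; three independent experiments.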

[17] = system: Staphylococcus aureus; test: Induction of biofilm eradication of methicillin-resistant Staphylococcus aureus BAA-44 after 24 hrs by calgary biofilm device method; assay type: functional; outline: as §3
[18] = system: Staphylococcus aureus; test: Bactericidal activity against methicillin-resistant Staphylococcus aureus BAA-44 planktonic cells after 24 hrs by calgary biofilm device method; assay type: organism-based; outline: as §1
[19] = system: Staphylococcus aureus; test: Antibacterial activity against methicillin-resistant Staphylococcus aureus 2 after 16 to 18 hrs by broth microdilution method; assay type: functional; outline: as §2
[20] = Selectivity index, ratio of IC50 for human HeLa cells to MIC for methicillin-resistant Staphylococcus aureus BAA-1707; assay type: toxicity; settings: read-out: Selectivity Index
Outline: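 HeLa cells in DMEM + 10% FBS, 37 °C, 5% CO2, at 70–80% confluence exposed 24 h to 25, 50 and 100 µM; LDH release read at 490 nm (Triton X-100 2% maximum, medium-only minimum); three independent experiments. Index = HeLa IC50 divided by MRSA BAA-1707 MIC.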

[21] = Metal chelating activity assessed as compound-copper complex formation by UV-vis spectrometry
[22] = system: Staphylococcus epidermidis; test: Induction of biofilm eradication of methicillin-resistant Staphylococcus epidermidis ATCC 35984 at 1 to 10 uM after 24 hrs by live/dead staining-based fluorescence microscopic method; assay type: functional, organism-based
Outline: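 MRSE 35984 mid-log culture diluted 1:1,000, biofilms grown 24 h at 37 °C in compartment dishes, saline-washed, then treated at 1, 5 and 10 µM in fresh medium for 24 h at 37 °C; DMSO negative control. After saline wash, live/dead stained biofilms imaged by fluorescence microscopy; three independent experiments.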

[23] = Metal chelating activity assessed as compound-Fe2+ complex formation at 5 mM by UV-vis spectrometry
Outline: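 HP solutions given ammonium iron(II) sulfate hexahydrate; UV-vis scans 300–700 nm in 2 nm steps, λmax 374 nm. Loss of absorbance at 374 nm taken as loss of free hydroxyphenazine and formation of phenazine–iron(II) complex.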

[24] = system: Staphylococcus aureus; test: Antibacterial activity against methicillin-resistant Staphylococcus aureus BAA-1707 after 16 hrs by agar diffusion method; assay type: functional

Row | SMILES | MIC [1] [µM] | hemolysis at 1 h, 200 µM [2] [%] | MBC [3] [µM] | MIC [5] [µM] | MBEC [7] [µM] | MBEC [8] [µM] | MBC [9] [µM] | MBEC [10] [µM] | MIC [11] [µM] | MBC [12] [µM] | IC50 [13] [µM] | MBC [14] [µM] | MBEC [15] [µM] | MIC [16] [µM] | MBC [18] [µM] | MIC [19] [µM] | other results
1 | CC1=C(C)C(=O)C(COC(=O)OCOc2c(Br)cc(Br)c3nc4ccccc4nc23)=C(C)C1=O | 2.35 (≈ 1.39 µg/mL) | ≤ 1 | 12.5 (≈ 7.38 µg/mL) | 2.35 (≈ 1.39 µg/mL) | 150 | 75 | 25 (≈ 14.8 µg/mL) | 9.38 | 9.38 (≈ 5.54 µg/mL) | 37.5 (≈ 22.1 µg/mL) | – | – | – | – | – | – | half-life [4]: 6.3 min; Stability [6]: Stable
2 | Oc1c(Br)cc(Br)c2nc3ccccc3nc12 | – | ≤ 1 | 23.5 (≈ 8.32 µg/mL) | – | 100 | 150 | 18.8 to 37.5 (≈ 6.66 to 13.3 µg/mL) | 9.38 | 6.25 (≈ 2.21 µg/mL) | 50 (≈ 17.7 µg/mL) | > 100 | 50 (≈ 17.7 µg/mL) | 100 | 25 (≈ 8.85 µg/mL) | 37.5 (≈ 13.3 µg/mL) | – | MBEC [17]: 150 µM
3 | CC(C)(C)c1ccc2nc3c(O)c(Br)cc(Br)c3nc2c1 | 0.1 (≈ 0.041 µg/mL) | ≤ 1 | 1.56 (≈ 0.64 µg/mL) | 0.1 (≈ 0.041 µg/mL) | 3.13 | – | – | – | 0.1 (≈ 0.041 µg/mL) | 6.25 (≈ 2.56 µg/mL) | > 100 | 3.13 (≈ 1.28 µg/mL) | 3.13 | – | – | 0.1 (≈ 0.041 µg/mL) | –
4 | CN[C@H](CC(C)C)C(=O)N[C@H]1C(=O)N[C@@H](CC(N)=O)C(=O)N[C@H]2C(=O)N[C@H]3C(=O)N[C@H](C(=O)N[C@H](C(=O)O)c4cc(O)cc(O)c4-c4cc3ccc4O)[C@H](O)c3ccc(c(Cl)c3)Oc3cc2cc(c3O[C@@H]2O[C@H](CO)[C@@H](O)[C@H](O)[C@H]2O[C@H]2C[C@](C)(N)[C@H](O)[C@H](C)O2)Oc2ccc(cc2Cl)[C@H]1O [VANCOMYCIN] | – | ≤ 1 | > 200 | – | >2000 | >2000 | 3.9 (≈ 5.65 µg/mL) | 150 | > 100 | 3 (≈ 4.35 µg/mL) | – | 3 (≈ 4.35 µg/mL) | >2000 | – | – | – | MBEC [17]: >2000 µM
5 | Oc1c(Br)cc(Br)c2nc3cc(Oc4ccccc4)ccc3nc12 | 0.1 (≈ 0.0446 µg/mL) | ≤ 1 | – | 0.075 (≈ 0.0335 µg/mL) | – | – | – | – | 0.2 (≈ 0.0892 µg/mL) | – | > 100 | – | – | 6.25 (≈ 2.79 µg/mL) | 25 (≈ 11.2 µg/mL) | 0.39 (≈ 0.174 µg/mL) | –
6 | Cc1ccc2nc3c(O)ccc(Br)c3nc2c1 | 12.5 (≈ 3.61 µg/mL) | – | – | 12.5 (≈ 3.61 µg/mL) | – | – | – | – | 25 (≈ 7.23 µg/mL) | – | > 100 | – | – | 25 (≈ 7.23 µg/mL) | – | – | selectivity ratio [20]: > 8
7 | Oc1c(Br)cc(Br)c2nc3cc(Cl)ccc3nc12 | 0.1 (≈ 0.0388 µg/mL) | ≤ 1 | – | 0.038 (≈ 0.0148 µg/mL) | 37.5 | 4.69 | – | – | – | 6.25 (≈ 2.43 µg/mL) | > 100 | 6.25 (≈ 2.43 µg/mL) | 25 | 3.13 (≈ 1.22 µg/mL) | 6.25 (≈ 2.43 µg/mL) | 0.1 (≈ 0.0388 µg/mL) | Activity [21]: Active; Activity [22]: Active; Activity [23]: Active; inhibition zone (IZ) [24]: 4.25 cm2
8 | CCc1ccc2nc3c(O)c(Br)cc(Br)c3nc2c1 | 0.1 (≈ 0.0382 µg/mL) | 3 | 50 (≈ 19.1 µg/mL) | 0.1 (≈ 0.0382 µg/mL) | 75 | 150 | 75 (≈ 28.7 µg/mL) | – | 2.35 (≈ 0.898 µg/mL) | 50 (≈ 19.1 µg/mL) | > 50 | 75 (≈ 28.7 µg/mL) | 150 | 6.25 (≈ 2.39 µg/mL) | 75 (≈ 28.7 µg/mL) | 0.59 (≈ 0.225 µg/mL) | MBEC [17]: 75 µM
9 | CCc1cccc2nc3c(Br)cc(Br)c(O)c3nc12 | > 100 | – | – | > 100 | – | – | – | – | > 100 | – | – | – | – | – | – | – | Activity [21]: inactive; Activity [23]: inactive
10 | CC1=C(C)C(=O)C(COC(=O)OCOc2c(Br)cc(Br)c3nc4cc(Cl)ccc4nc23)=C(C)C1=O | – | 2.7 | 3.13 (≈ 1.96 µg/mL) | 0.15 (≈ 0.0937 µg/mL) | 25 | 12.5 | 6.25 (≈ 3.9 µg/mL) | 3.13 | 1.56 (≈ 0.974 µg/mL) | 12.5 (≈ 7.81 µg/mL) | > 100 | – | – | – | – | – | half-life [4]: 11.4 min; inhibition zone (IZ) [24]: 2.86 cm2
11 | Cc1cc(C)c2nc3c(Br)cc(Br)c(O)c3nc2c1 | 0.1 (≈ 0.0382 µg/mL) | 2.2 | – | 0.075 to 0.08 (≈ 0.0287 to 0.0306 µg/mL) | – | – | – | – | 0.2 (≈ 0.0764 µg/mL) | – | > 100 | – | – | 50 (≈ 19.1 µg/mL) | – | 0.3 (≈ 0.115 µg/mL) | –
12 | Cc1ccc2nc3c(Br)cc(Br)c(O)c3nc2c1C | > 100 | – | – | > 100 | – | – | – | – | > 100 | – | – | – | – | – | – | – | Activity [23]: inactive
